Data set [1] has as its system LLC-PK1. Briefly: Apparent permeability of the compound from apical to basolateral direction in pig LLC-PK1 cells expressing human MDR1. Format: ADME, cell-based, Sus scrofa. A digest of the protocol:
(§1)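 MDR1-LLC-PK1 pig kidney cells expressing human MDR1; compound at 5 μM with 0.1% BSA; apparent permeability measured apical-to-basolateral and basolateral-to-apical.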

Data set [2] can be described thus: AUC in Sprague-Dawley rat at 0.5 mg/kg, iv. It is filed as ADME, organism-based. The following applies: plasma. On the set-up: dose 0.5 mg/kg, route intravenous. A digest of the protocol:
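Male Sprague-Dawley rats dosed intravenously at 0.5 mg/kg in 0.5 mL/kg of 100% DMSO; pharmacokinetic parameters derived from plasma exposure.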

A short description of data set [3]: Aqueous solubility of the compound in PBS pH 7.4. Format: physicochemical.
Data set [4] in a line: Aqueous solubility of the compound in SIF pH 6.8. Format: physicochemical.
Data set [5] can be described thus: Aqueous solubility of the compound in 0.01 N HCl. Format: physicochemical.
The subject of data set [6] is LLC-PK1. The experiment in a line: Apparent permeability of the compound from basolateral to apical direction in pig LLC-PK1 cells expressing human MDR1. It is filed as ADME, cell-based, Sus scrofa. A digest of the protocol: as §1
The nature of data set [7]: Oral bioavailability in Sprague-Dawley rat at 2 mg/kg. It is filed as ADME, organism-based. To be noted: in vivo. A digest of the protocol: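 Male Sprague-Dawley rats; oral dose 2 mg/kg in 10 mL/kg vehicle (30% hydroxypropyl-β-cyclodextrin pH 2.2 with methanesulfonic acid, or 1% Tween 80/2% HPMC pH 2.2 with HCl), compared with 0.5 mg/kg iv in DMSO.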
The test system of data set [8] is Rattus norvegicus. Briefly: Plasma concentration in formalin-induced Sprague-Dawley rat at 30 mg/kg, po by open-field test. Format: ADME, organism-based. On the set-up: dose 30 mg/kg, route oral. To be noted: in vivo. A digest of the protocol:
(§2)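 Rats dosed orally 2 h before formalin; plasma sampled right after the formalin test (3 h post-dose) for total drug concentration.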

Data set [9] has as its system Rattus norvegicus. Briefly: Plasma concentration in formalin-induced Sprague-Dawley rat at 20 mg/kg, po by open-field test. On the set-up: dose 20 mg/kg, route oral. Format: ADME, organism-based. To be noted: in vivo. A digest of the protocol:
as §2

Data set [10] relates to Rattus norvegicus. Briefly: Plasma concentration in formalin-induced Sprague-Dawley rat at 10 mg/kg, po by open-field test. On the set-up: dose 10 mg/kg, route oral. The following applies: in vivo. It is filed as ADME, organism-based. A digest of the protocol:
as §2

In data set [11] the test system is Rattus norvegicus. The experiment in a line: Plasma concentration in formalin-induced Sprague-Dawley rat at 3 mg/kg, po by open-field test. Format: ADME, organism-based. Also on record: dose 3 mg/kg, route oral. The following applies: in vivo. In short, it runs like this: as §2
Data set [12] has as its system Rattus norvegicus. Briefly: Plasma concentration in Sprague-Dawley rat at 10 mg/kg, po by open-field test. It is filed as ADME, organism-based. Also on record: dose 10 mg/kg, route oral. The following applies: in vivo. In short, it runs like this: (§3)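 Naive rats given oral doses of 3–30 mg/kg (n = 8 per dose), timed so recording began at the same post-dose interval as the formalin test; open-field photobeam beam breaks binned every 5 min and totalled; plasma drug measured; one-way ANOVA with Dunnett's versus vehicle.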

In data set [13] the test system is Rattus norvegicus. The experiment in a line: Plasma concentration in Sprague-Dawley rat at 3 mg/kg, po by open-field test. Format: ADME, organism-based. Also on record: dose 3 mg/kg, route oral. The following applies: in vivo. In short, it runs like this:
as §3

Data set [14] concerns Rattus norvegicus. The experiment in a line: Plasma concentration in Sprague-Dawley rat at 30 mg/kg, po by open-field test. It is filed as ADME, organism-based. On the set-up: dose 30 mg/kg, route oral. The following applies: in vivo. A digest of the protocol:
as §3

The subject of another data set is Plasma. Briefly: Unbound plasma concentration in Sprague-Dawley rat at 3 mg/kg, po. Format: ADME, organism-based. Also on record: dose 3 mg/kg, route oral. To be noted: in vivo.
For data set [15], the system named is Rattus norvegicus. The experiment in a line: Plasma concentration in Sprague-Dawley rat at 20 mg/kg, po by open-field test. Format: ADME, organism-based. On the set-up: dose 20 mg/kg, route oral. The following applies: in vivo. A digest of the protocol: as §3

Converted amounts (≈) assume the structure as drawn.

Take `CC(=O)Nc1cccc(Nc2ncnc(N3CCc4ccccc4C3)n2)c1`: the Papp in the data set with LLC-PK1 [1] and in the data set with LLC-PK1 [6] was 293 nm/s throughout. The AUC in data set [2] is 0.126 µg·h/mL. The solubility in data set [3] amounted to 0.001 mg/mL (≈ 2.77 µM); in [4], 0.031 mg/mL (≈ 86 µM); in data set [5], 0.042 mg/mL (≈ 117 µM).
For the molecule `CC(=O)Nc1cccc(Nc2ncnc(N3CCC(Oc4ccccc4)CC3)n2)c1`, the Papp in the data set with LLC-PK1 [1] and in the data set on LLC-PK1 [6] was 261 nm/s throughout. The same molecule gave a bioavailability in data set [7] of 52%. Also, the solubility in data set [3] is 0.011 mg/mL (≈ 27.2 µM); in data set [4], 0.11 mg/mL (≈ 272 µM); in data set [5] it was > 0.2 mg/mL.
In the case of `CC(=O)Nc1cccc(Nc2ncnc(N3CCC(OCc4ccccc4)CC3)n2)c1`, the Papp in the data set on LLC-PK1 [1] and with LLC-PK1 [6] was 222 nm/s throughout. In [7], the bioavailability was 19%. The solubility came to 0.015 mg/mL (≈ 35.8 µM) in data set [3], 0.086 mg/mL (≈ 205 µM) in data set [4] and 0.157 mg/mL (≈ 375 µM) in [5].
In data set [7], `CC(=O)Nc1cccc(Nc2ncnc(N3CCC(OCc4ccc(C(F)(F)F)cc4)CC3)n2)c1C` showed a bioavailability of 27%.
For `CC(=O)Nc1cccc(Nc2ncnc(N3CCC(OCc4ccc(OC(F)(F)F)cc4)CC3)n2)c1C`, the concentration in the data set with Rattus norvegicus [8] is 4.4 µM; with Rattus norvegicus [9], 3.2 µM; in the data set on Rattus norvegicus [10], 1.4 µM; with Rattus norvegicus [11], 0.5 µM; in the data set on Rattus norvegicus [12], 1.4 µM; in the data set on Rattus norvegicus [13], 0.5 µM. The concentration in the data set on Rattus norvegicus [14] amounted to 5.4 µM; in the data set with Rattus norvegicus [15], 2.9 µM. The molecule further came in with a bioavailability in [7] of 67%. The “Cp(f)” value in the data set with Plasma is 0.014 µM.

Broadly, the Papp is the rate of passage across a membrane or cell layer, normalised by area and donor concentration. As a reminder, the AUC is the area under the concentration-time curve, a measure of exposure. Higher therefore signals more exposure. The solubility is the dissolved amount per volume that the medium holds. A high value points to a readily soluble substance. One may read the bioavailability as the share of a dose that reaches the circulation, judged against a reference dose that is usually intravenous. The low end stands for poor availability, the high end for good availability.

The values are drawn from ChEMBL document CHEMBL1811851, “Identification of a potent, state-dependent inhibitor of Nav1.7 with oral efficacy in the formalin model of persistent pain” (J Med Chem, 2011).
